# Active and inactive are the calls of the source. The rule behind the calls is not given here.
# How the values were obtained:
# [1] = tested on: HeLa; experiment: Induction of apoptosis in human HeLa cells assessed as PARP cleavage after 24 to 48 hrs by Western blotting analysis; format: functional, cell-based
# Summary of the method: (§1)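 HeLa cells treated at indicated concentrations and times; washed in cold PBS, lysed 30 min at 0 °C, cleared at 15 000 × g; 20 μg protein resolved on 7.5–15% gradient SDS-PAGE, blotted to PVDF, primary antibodies 2 h room temperature, peroxidase secondary 60 min, ECL detection; β-actin reprobe for loading.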
# [2] = tested on: HeLa; experiment: Induction of apoptosis in human HeLa cells assessed as cell viability at 2.5 uM after 48 hrs by MTT assay in presence of N-acetylcysteine; format: functional, cell-based
# Summary of the method: (§2)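 HeLa cells exposed to 2.5 μM compound for 48 h with scavengers (NAC 100 μM, GSH 1 mM or DTT 1 mM, among others); viability by MTT; means ± SEM of four independent experiments, Student's t-test.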
# [3] = tested on: HeLa; experiment: Cytotoxicity against human HeLa cells assessed as growth inhibition after 72 hrs by MTT assay; format: functional, cell-based
# [4] = tested on: HT-29; experiment: Cytotoxicity against human HT-29 cells assessed as growth inhibition after 72 hrs by MTT assay; format: functional, cell-based; details: HT-29, 72 h
# [5] = tested on: CCRF-CEM; experiment: Cytotoxicity against human CEM cells assessed as growth inhibition after 72 hrs by MTT assay; format: functional, cell-based
# [6] = target: Tubulin (Bos taurus) (UniProt Q6B856+Q862L2+Q862F3); experiment: Inhibition of bovine brain tubulin polymerization at 20 uM by turbidimetry
# Summary of the method: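 Purified bovine brain tubulin (10 μM) preincubated with compound in glutamate buffer at 30 °C, cooled to 0 °C, GTP added, then warmed to 30 °C in cuvettes; assembly followed turbidimetrically; concentrations up to 20 μM.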
# [7] = tested on: HeLa; experiment: Induction of apoptosis in human HeLa cells assessed as GSH depletion at 1 to 2.5 uM after 24 hrs by CMFDA staining-based flow cytometry in presence of N-acetylcysteine; format: functional, cell-based
# Summary of the method: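 HeLa cells treated 24 h with compound, alone or with 100 μM NAC; harvested and loaded with 5 μM CMFDA, 30 min at 37 °C; intracellular GSH read as CMFDA fluorescence by flow cytometry; means ± SEM.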
# [8] = tested on: HeLa; experiment: Induction of apoptosis in human HeLa cells assessed as cell viability at 2.5 uM after 48 hrs by MTT assay in presence of reduced glutathione; format: functional, cell-based; summary of the method: as §2
# [9] = Cytotoxicity against human LoVo/DX cells assessed as growth inhibition after 72 hrs by MTT assay; format: functional, cell-based
# [10] = Cytotoxicity against human SEM cells assessed as growth inhibition after 72 hrs by MTT assay; format: functional, cell-based
# [11] = tested on: HeLa; experiment: Induction of apoptosis in human HeLa cells assessed as caspase-3 activation at 1 to 2.5 uM by Western blotting analysis; format: functional, cell-based; details: TDE = time-dependent effect; summary of the method: as §1
# [12] = tested on: HeLa; experiment: Cell cycle arrest in human HeLa cells assessed as accumulation at G2/M phase after 24 hrs by propidium iodide staining-based flow cytometry; format: functional
# Summary of the method: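 HeLa cells in exponential growth (2.5 × 10^5) treated 24 h at various concentrations; ethanol-fixed (70%, ice-cold), lysed with RNase A/0.1% Triton X-100, PI-stained; DNA content by flow cytometry, phase percentages from DNA histograms.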
# [13] = tested on: HeLa; experiment: Induction of DNA damage in human HeLa cells assessed as increase in gammaH2A.X protein expression at 1 to 2.5 uM after 24 hrs by Western blotting analysis; format: functional, cell-based
# [14] = tested on: HeLa; experiment: Induction of apoptosis in human HeLa cells assessed as reduction in Mcl-1 protein expression at 2.5 uM after 48 hrs by Western blotting analysis; format: functional, cell-based; summary of the method: as §1
compound,measurement,setting,value
C=C(Br)C(=O)Nc1ccc(/C=C/C(=O)Nc2cc(OC)c(OC)c(OC)c2)cc1,Activity,[1],Dose-dependent effect
same,Activity,[2],inactive
same,IC50,[3],490 nM
same,IC50,[4],3700 nM
same,IC50,[5],25 nM
same,inhibition,[6],inactive
same,Activity,[7],inactive
same,Activity,[8],inactive
same,IC50,[9],1370 nM
same,IC50,[10],110 nM
same,Activity,[11],tde
same,Activity,[12],Dose-dependent effect
same,Activity,[13],Active
same,Activity,[14],Active

# — ChEMBL document CHEMBL3286242, “Design, synthesis and biological evaluation of arylcinnamide hybrid derivatives as novel anticancer agents” (Eur J Med Chem, 2014)
